High-throughput results (PubChem)
An excerpt weighted towards active compounds, which were near 2.6% of everything screened.
T cruzi inh = inhibitors of intracellular T. cruzi growth, primary screen, luminescence, NIH3T3 host cells. T. cruzi beta-gal in NIH3T3, 90 h. AID 1885, 2009. inhibition, % (no concentration beside the values). 300,000 tested, 1.4% active;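 active means mean inhibition across valid replicates above about 55%, limit read from the data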;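 further: signal also drops with host cell toxicity which is not excluded here; 0% = plate median of DMSO wells and 100% = zero luminescence signal; higher percent means less beta-gal luminescence so fewer parasites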
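System – NIH/3T3 host cells with β-galactosidase reporter T. cruzi · Doses – single 50 nL compound addition per well in DMSO · Reagent – 5000 T. cruzi trypomastigotes/well · Medium – Low-serum DMEM with 2% FBS · Timing – ≥90 h infection period, 3 h prior cell attachment · Evaluation – parasite load inhibition, % · Technique – GalScreen luminescence, 60 min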
CHT inh = inhibitors of human choline transporter CHT. CHT-expressing cells, membrane potential dye, choline response; hits give low values. AID 488975, 2010. High affinity choline transporter 1 (Homo sapiens), Q9GZV3. 310,000 tested, 0.86% active. B-score at 10 µM;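 active means B-score over 3 SD under the library average, and starting fluorescence ratio not unusually high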;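 further: choline stimulus applied at its EC90 after an EC20 pre-addition; B-score computed on integrated fluorescence ratio after choline addition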
Target sequence (Q9GZV3 whole entry, looked up): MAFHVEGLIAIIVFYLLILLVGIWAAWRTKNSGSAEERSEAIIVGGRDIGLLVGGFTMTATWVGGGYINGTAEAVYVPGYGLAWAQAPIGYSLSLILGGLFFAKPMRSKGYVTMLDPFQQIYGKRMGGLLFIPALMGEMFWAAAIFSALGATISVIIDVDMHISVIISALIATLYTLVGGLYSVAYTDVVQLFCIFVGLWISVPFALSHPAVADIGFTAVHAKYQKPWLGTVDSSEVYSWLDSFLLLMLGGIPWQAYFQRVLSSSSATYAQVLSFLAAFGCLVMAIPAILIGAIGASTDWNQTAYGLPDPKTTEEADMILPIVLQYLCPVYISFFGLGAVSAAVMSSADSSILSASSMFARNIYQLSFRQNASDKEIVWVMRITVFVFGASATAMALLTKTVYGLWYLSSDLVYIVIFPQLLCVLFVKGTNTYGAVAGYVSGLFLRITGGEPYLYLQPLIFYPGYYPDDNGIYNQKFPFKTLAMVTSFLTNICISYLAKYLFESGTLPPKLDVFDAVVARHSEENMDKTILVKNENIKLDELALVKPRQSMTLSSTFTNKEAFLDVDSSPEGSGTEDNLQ
CHT allo act = CHT positive allosteric modulators, primary screen, cell-based, membrane potential dye, choline EC20; High affinity choline transporter 1 (Homo sapiens), Q9GZV3; CHT-expressing cells; hits give high values; LV-AA mutant CHT in HEK293 cells; B-score at 10 µM; 310,000 tested, 0.49% active; AID 488977, 2010;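 active means initial fluorescence not abnormally high and integrated response B-score, plate-corrected, over 3 SD above library mean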
PolyA inh = polyadenylation inhibitors in yeast reporter cells, primary screen, luminescence, S. cerevisiae; S. cerevisiae SKY197-pL101 polyadenylation reporter, beta-gal luminescence; efflux-impaired pdr1/pdr3 knockout yeast; score 100 = 6 SD above DMSO; activity score, % at 12 µM; 300,000 tested, 0.02% active; AID 1875, 2009;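 active means lowest replicate activity score at least 50, where 100 means six control SD above control mean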;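 further: yeast exposed to compound for 9 h at 30 °C; higher score means more reporter readthrough which indicates perturbed polyadenylation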
CHT inh conf = CHT inhibitors, confirmation, cell-based, membrane potential dye, duplicate; 2,400 tested, 70% active; AID 493221, 2011; shares compounds with CHT inh; CHT activity remaining % of control (hits give low values), % at 10 µM; CHT-expressing cells, choline membrane potential dye; LV-to-AA substituted CHT, HEK293 cells;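 active means choline transporter activity left, mean of duplicates at 10 µM, below buffer-only control mean minus 3 SD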;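 further: depolarization triggered by choline at its EC90 following an EC20 pre-addition; 0% = hemicholinium-3 full block and 100% = buffer-only control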
HEK293 CHT ctr = membrane potential effects in parental HEK293, counter-screen for CHT inhibitor project, cell-based, membrane potential dye; shares compounds with CHT inh; choline response; active = decrease or increase beyond buffer ±3SD; membrane potential ratio readout (active if shifted either direction beyond buffer ±3SD; no single direction) at 10 µM; 2,400 tested, 4% active;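 further: parental cells lack the transporter so any hit is non-specific; ratio is peak minus trough fluorescence over baseline after EC90 choline challenge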
* hit, by the source's call; i = inactive; ? = inconclusive; . = not tested or not shown.

SMILES | T cruzi inh | CHT inh | CHT allo act | PolyA inh | CHT inh conf | HEK293 CHT ctr
Cc1csc(NC(=O)CSc2nc(C(C)C)nc3ccccc23)n1 | 8 | -5.9* | i | -11 | 60%* | i
COc1ccc(C(=O)c2c3ccc(C(F)(F)F)cc3[n+]([O-])n2CCCN)cc1 | -22 | -6.3* | i | 18 | 22%* | i
CCNCc1cc(Br)c(OCC(=O)Nc2ccccc2)c(OC)c1 | 10 | i | i | 16 | . | .
O=C(C1=C[C@H](c2csc3ccccc23)C[C@H](OCc2ccc(CO)cc2)O1)N1CCN(Cc2ccccc2)CC1 | 47 | i | i | 0 | . | .
O=C(CNS(=O)(=O)c1ccc(Br)cc1)Nc1ccc2c(c1)OCCO2 | -7 | . | . | 20 | . | .
O=C(Cn1c(C(F)(F)F)nc2ccccc21)Nc1ccccc1C(=O)O | -18 | i | i | 3 | . | .
Cc1cc(C)nc(SCc2cc(=O)c(OC(=O)c3ccc(Br)o3)co2)n1 | -4 | -8.2* | i | 10 | 14%* | i
O=C1OC(c2ccc(F)cc2)=C/C1=C\c1ccc(O)cc1 | -8 | i | i | -7 | . | .
C=CCn1c(SCc2ccc(F)cc2)nc2c1c(=O)[nH]c(=O)n2C | -6 | -6* | i | 0 | i | i
Cc1cc(C)c(CN2CCC(n3nccc3NC(=O)c3ccccc3Cl)CC2)cc1C | 12 | i | i | -2 | . | .
c1ccc(Nc2nc(NCc3ccco3)c3ccccc3n2)cc1 | 17 | i | i | 38 | . | .
O=C(COC(=O)C1CCN(c2ccc(C(F)(F)F)cn2)CC1)Nc1cc(F)ccc1F | 2 | i | i | -7 | . | .
Cc1ccc(NC(=O)c2ccc3nsnc3c2)c(C)c1 | -9 | i | i | 13 | . | .
CCc1ccc2oc(C(=O)NCC(c3ccc(OC)cc3)N3CCCCC3)c(C)c2c1 (stereo not given) | 28 | -6* | i | 9 | 61%* | i
COc1ccc(N(CC(=O)NC2CCCC2)C(=O)CCC(=O)Nc2nc(C)cs2)cc1OC | -5 | i | i | 17 | . | .
CCC(OC(=O)CNS(=O)(=O)c1ccccc1)C(=O)c1ccccc1 (stereo not given) | -11 | i | i | 14 | . | .
O=C(NC(=S)N1CCN(c2ccccn2)CC1)c1ccccc1 | -13 | -8.2* | i | 6 | i | i
Cc1cccc(C)c1N=Nc1c(C)cc(O)cc1C | -10 | i | i | 8 | . | .
CCOC(=O)N1CCN(C(=O)CCCn2c(=S)[nH]c3ccc(Br)cc3c2=O)CC1 | -3 | -5.3* | i | 12 | 55%* | i
COc1ccc(Nc2c(-c3ccco3)nc3cccc(C)n23)cc1 | -6 | i | i | 6 | . | .
CN(CC(=O)Nc1ccc(N2CCOCC2)cc1)C(=O)C1CCCC1 | -10 | -8.3* | i | 39 | i | i
CCN1CCN(c2cc(C)c3cc(NC(=S)N4CCOCC4)ccc3n2)CC1 | 6 | -5.8* | i | -14 | 39%* | i
O=C(CNC(=O)c1cccs1)N=Nc1c(O)[nH]c2ccc([N+](=O)[O-])cc12 | -10 | i | i | -2 | . | .
NC(=O)CC(NC(=O)c1ccccc1)c1ccc(N2CCCCCCC2)c([N+](=O)[O-])c1 (stereo not given) | -17 | -11* | i | -7 | 1.4%* | i
CC(C)(CNc1ccc(C(F)(F)F)cc1[N+](=O)[O-])N1CCOCC1 | 8 | i | i | -4 | . | .
SMILES | T cruzi inh | CHT inh | CHT allo act | PolyA inh | CHT inh conf | HEK293 CHT ctr
CCOC(=O)C/C(C)=N/NC(=O)CNc1cccc(Cl)c1C | 10 | i | i | 4 | . | .
CCn1c(SCc2nc(-c3ccccc3)no2)nnc1-c1ccco1 | -17 | -5.2* | i | -37 | 55%* | i
COc1cccc(N2CCN(c3ncnc4c3[nH]c3ccc(F)cc34)CC2C)c1 (stereo not given) | ? | -7* | i | -10 | 63%* | i
CCOC(=O)c1c(NC(=O)CSc2nnc(-c3ccccc3)n2CC)sc(C(C)=O)c1C | 4 | -5.3* | i | 19 | i | i
CC1CCN(c2ccc3nnc(CCC(=O)N4CCCCC4)n3n2)CC1 | 12 | i | i | -12 | . | .
c1ccc2[nH]c(CSc3nc4ccccc4s3)nc2c1 | -5 | -6* | i | 9 | i | i
O=C(C[n+]1cccc(Br)c1)c1ccccc1 | -6 | -6* | i | 3 | 18%* | i
O=C1C(=O)N(CCc2c[nH]c3ccccc23)C(c2cccnc2)/C1=C(/O)c1ccccc1 (stereo not given) | -19 | -6.3* | i | 5 | i | i
CC1CCN(S(=O)(=O)c2ccc3c(c2)N(CC(=O)NCCN2C(C)CCCC2C)C(=O)CS3)CC1 (stereo not given) | 27 | -10* | i | -11 | 17%* | i
CCc1ccccc1NC(=O)CNC(=O)c1ccccc1OCc1c(C)noc1C | -8 | i | i | 18 | . | .
CCOC(=O)N1CCN(C(=O)CCCn2c(=S)[nH]c3ccsc3c2=O)CC1 | 3 | -12* | i | 19 | 6.4%* | i
CNC(=O)[C@H]1O[C@@H](n2cnc3c(NCc4cccc(I)c4)ncnc32)[C@H](O)[C@@H]1O | . | -5.2* | i | . | 44%* | i
CC(NC(=O)c1ccc(Br)cc1)c1ccc2c(c1)CCCC2 (stereo not given) | 26 | -9.7* | i | -42 | i | i
OCCC1CN(CC2CC2)CCN1Cc1ccc(F)c(F)c1 (stereo not given) | -20 | i | i | 32 | . | .
COC(=O)c1ccccc1NC(=O)CSc1nc2cccnc2n1C | -8 | -5.9* | i | 1 | i | i
Cc1nn(-c2ccccc2)c(Cl)c1CN(C(=O)CCl)c1ccc(Cl)cc1 | 15 | i | i | -34 | . | .
O=C(CSc1nc(C(F)(F)F)cc(=O)[nH]1)Nc1cccc2ccccc12 | -8 | -5.4* | i | 6 | 40%* | i
O=C(N/N=C/C1CC=CCC1)c1cc(-c2cccnc2)nc2ccccc12 (stereo not given) | 4 | -11* | i | 6 | 14%* | i
CCCCN(C)CCNC(=O)CN1C(=O)CSc2ccc(S(=O)(=O)N3CCCC3)cc21 | 45 | -5.7* | i | -5 | 58%* | i
COc1ccc([C@@H]2C[C@H]3CN(Cc4ccccc4OC)C(=O)[C@]34CCCN24)cc1C | 29 | i | i | -15 | . | .
